Laboratory results taken from ChEMBL document CHEMBL3739274, “Highly functionalized tetrahydropyridines are cytotoxic and selective inhibitors of human puromycin sensitive aminopeptidase” (Eur J Med Chem, 2015).

Key:
[1] = Inhibition of Escherichia coli aminopeptidase-N using Leu-pNA as substrate after 30 mins
How it was run: (§1)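 Enzyme was preincubated with compound in triplicate for 30 min at 37 °C in 10 mM Tris pH 7.5, 100 mM NaCl. Leu-pNA was then added and the immediate absorbance rise followed at 405 nm. IC₅₀ was computed from the concentration series.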

[2] = Inhibition of Plasmodium falciparum aminopeptidase-N using Leu-pNA as substrate after 30 mins; how it was run: as §1
HeLa = experiment: Cytotoxicity against human HeLa cells after 48 hrs by MTT assay; assay type: functional
How it was run: (§2)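 Cell lines were grown in modified Eagle's medium with 10% FBS. Cells were seeded at 10,000 per well and left 24 h to attach in humid 5% CO₂. Viability was measured by MTT, with formazan dissolved in DMSO and absorbance read at 562 nm. Results are % cytotoxicity/viability, triplicates.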

A549 = experiment: Cytotoxicity against human A549 cells after 48 hrs by MTT assay; assay type: functional; conditions: A549, 48 h; how it was run: as §2
HepG2 = experiment: Cytotoxicity against human HepG2 cells after 48 hrs by MTT assay; assay type: functional; conditions: HepG2, 48 h; how it was run: as §2
Aminopeptidase N = molecular target: T1, Aminopeptidase N (Sus scrofa, UniProt P15145); experiment: Inhibition of porcine aminopeptidase-N using Leu-pNA as substrate after 30 mins
T1 sequence (P15145 whole entry): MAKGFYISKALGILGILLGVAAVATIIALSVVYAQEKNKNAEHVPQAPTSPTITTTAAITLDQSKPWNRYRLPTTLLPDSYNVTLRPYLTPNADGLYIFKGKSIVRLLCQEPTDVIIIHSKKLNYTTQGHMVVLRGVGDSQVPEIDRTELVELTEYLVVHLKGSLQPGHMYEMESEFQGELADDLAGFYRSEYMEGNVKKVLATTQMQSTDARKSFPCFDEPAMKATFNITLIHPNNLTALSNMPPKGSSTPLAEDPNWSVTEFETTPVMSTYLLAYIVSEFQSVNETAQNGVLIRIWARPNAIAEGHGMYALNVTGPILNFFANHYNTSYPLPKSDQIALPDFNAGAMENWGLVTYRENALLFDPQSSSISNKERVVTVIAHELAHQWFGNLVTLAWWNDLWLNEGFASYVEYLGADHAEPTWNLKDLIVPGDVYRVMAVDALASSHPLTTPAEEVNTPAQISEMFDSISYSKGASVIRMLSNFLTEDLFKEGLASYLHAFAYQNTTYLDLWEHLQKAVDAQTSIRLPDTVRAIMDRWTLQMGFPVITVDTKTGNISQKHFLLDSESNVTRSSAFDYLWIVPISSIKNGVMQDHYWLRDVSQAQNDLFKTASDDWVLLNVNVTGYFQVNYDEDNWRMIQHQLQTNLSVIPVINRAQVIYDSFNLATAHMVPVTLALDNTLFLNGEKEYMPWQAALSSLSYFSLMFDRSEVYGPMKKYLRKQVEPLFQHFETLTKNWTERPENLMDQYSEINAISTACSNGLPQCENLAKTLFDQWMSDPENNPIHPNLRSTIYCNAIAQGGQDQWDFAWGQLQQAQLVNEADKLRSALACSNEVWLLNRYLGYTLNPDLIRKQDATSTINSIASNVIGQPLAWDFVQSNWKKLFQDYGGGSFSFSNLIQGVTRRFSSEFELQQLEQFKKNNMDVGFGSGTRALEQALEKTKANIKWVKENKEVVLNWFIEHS
How it was run: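 Commercial porcine enzyme was preincubated with compound in triplicate for 30 min at 37 °C. Substrate was then added and the immediate absorbance rise at 405 nm recorded. IC₅₀ was computed from the concentration series.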

[3] = molecular target: Puromycin-sensitive aminopeptidase (Homo sapiens, UniProt P55786); experiment: Inhibition of recombinant human puromycin sensitive aminopeptidase using Leu-pNA as substrate after 30 mins
Sequence of Puromycin-sensitive aminopeptidase (P55786 whole entry): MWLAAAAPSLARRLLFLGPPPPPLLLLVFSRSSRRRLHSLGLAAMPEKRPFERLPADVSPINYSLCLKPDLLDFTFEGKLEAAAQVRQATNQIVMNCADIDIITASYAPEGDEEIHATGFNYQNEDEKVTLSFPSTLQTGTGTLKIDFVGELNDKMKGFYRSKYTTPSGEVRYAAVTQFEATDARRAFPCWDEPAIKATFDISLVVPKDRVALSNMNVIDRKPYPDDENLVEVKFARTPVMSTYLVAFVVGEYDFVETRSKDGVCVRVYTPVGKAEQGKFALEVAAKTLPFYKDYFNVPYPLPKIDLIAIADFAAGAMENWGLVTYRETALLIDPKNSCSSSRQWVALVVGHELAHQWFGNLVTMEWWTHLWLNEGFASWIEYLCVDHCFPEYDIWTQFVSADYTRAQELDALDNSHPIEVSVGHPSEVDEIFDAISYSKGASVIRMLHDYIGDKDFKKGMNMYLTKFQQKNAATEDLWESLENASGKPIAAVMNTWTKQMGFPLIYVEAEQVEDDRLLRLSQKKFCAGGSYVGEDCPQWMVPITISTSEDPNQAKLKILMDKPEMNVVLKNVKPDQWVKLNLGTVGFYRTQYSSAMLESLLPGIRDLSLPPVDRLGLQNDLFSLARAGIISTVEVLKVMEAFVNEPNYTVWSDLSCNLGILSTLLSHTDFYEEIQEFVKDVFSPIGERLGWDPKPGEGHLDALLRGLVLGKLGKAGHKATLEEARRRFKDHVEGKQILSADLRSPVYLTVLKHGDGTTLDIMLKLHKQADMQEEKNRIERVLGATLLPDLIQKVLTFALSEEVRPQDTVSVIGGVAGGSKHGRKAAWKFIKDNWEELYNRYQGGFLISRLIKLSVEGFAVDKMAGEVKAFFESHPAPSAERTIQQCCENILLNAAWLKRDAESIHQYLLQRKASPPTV

Row | IC50 [1] [µM] | IC50 [2] [µM] | IC50 (Aminopeptidase N) [µM] | IC50 [3] [µM] | SMILES | GI50 (HeLa) [µM] | GI50 (A549) [µM] | GI50 (HepG2) [µM]
1 | > 100 | > 100 | > 100 | – | CCOC(=O)C1=C(Nc2ccccc2)CC(c2ccc(C#N)cc2)N(c2ccccc2)C1c1cccnc1 (stereo not given) | > 100 | > 100 | 13.7
2 | – | – | – | – | COc1cccc2c1C(=O)c1c(O)c3c(c(O)c1C2=O)C[C@@](O)(C(=O)CO)C[C@@H]3O[C@H]1C[C@H](N)[C@H](O)[C@H](C)O1 [DOXORUBICIN] | 7.51 | 8.14 | 4.45
3 | > 100 | > 100 | > 100 | – | CCOC(=O)C1=C(Nc2ccccc2)CC(c2ccc(C#N)cc2)N(c2ccccc2)C1c1ccccn1 (stereo not given) | – | – | –
4 | > 100 | > 100 | > 100 | 2.45 | COc1ccc(C[C@H](N)C(=O)N[C@H]2[C@@H](O)[C@H](n3cnc4c(N(C)C)ncnc43)O[C@@H]2CO)cc1 [PUROMYCIN] | – | – | –
5 | – | – | – | – | CCOC(=O)C1=C(Nc2ccccc2)CC(c2ccc(Br)cc2)N(c2ccccc2)C1c1ccc([N+](=O)[O-])cc1 (stereo not given) | 10.6 | > 100 | > 100
6 | > 100 | > 100 | > 100 | – | OC1=CC(c2ccccn2)N(c2ccccc2)C(c2ccccn2)C1 (stereo not given) | – | – | –
7 | > 100 | > 100 | > 100 | – | CCOC(=O)C1=C(Nc2ccccc2)CC(c2cccnc2)N(c2ccccc2)C1c1cccnc1 (stereo not given) | 87.9 | > 100 | 81.5
8 | > 100 | > 100 | > 100 | – | CCOC(=O)C1=C(Nc2ccccc2)CC(c2ccc(Br)cc2)N(c2ccccc2)C1c1cccs1 (stereo not given) | – | – | –
9 | – | – | – | – | CCOC(=O)C1=C(Nc2ccccc2)CC(c2ccc(F)cc2)N(c2ccccc2)C1c1ccc([N+](=O)[O-])cc1 (stereo not given) | 88.2 | > 100 | > 100
10 | > 100 | > 100 | > 100 | – | COC(=O)C1=C(Nc2ccccc2)CC(c2ccc([N+](=O)[O-])cc2)N(c2ccccc2)C1c1ccc([N+](=O)[O-])cc1 (stereo not given) | – | – | –
11 | > 100 | > 100 | > 100 | – | CCOC(=O)C1=C(Nc2ccccc2)CC(c2ccc(Cl)cc2)N(c2ccccc2)C1c1cccnc1 (stereo not given) | 9.95 | > 100 | 11.9
12 | > 100 | > 100 | > 100 | – | CCOC(=O)C1C(=O)CC(c2cccnc2)N(c2ccccc2)C1c1cccnc1 (stereo not given) | 9.32 | > 100 | 11.2
13 | – | – | – | – | CCOC(=O)C1=C(Nc2ccc(C)cc2)CC(c2ccc(F)cc2)N(c2ccc(C)cc2)C1c1ccc(F)cc1 (stereo not given) | > 100 | > 100 | 14.9
14 | > 100 | > 100 | > 100 | – | CCOC(=O)C1=C(Nc2ccccc2)CC(c2cc(OC)c(OC)c(OC)c2)N(c2ccccc2)C1c1cccnc1 (stereo not given) | – | – | –
15 | > 100 | > 100 | > 100 | – | CCOC(=O)C1=C(Nc2ccccc2)CC(c2ccccn2)N(c2ccccc2)C1c1ccccn1 (stereo not given) | – | – | –
16 | > 100 | > 100 | > 100 | – | CCOC(=O)C1C(=O)CC(c2ccccn2)N(c2ccccc2)C1c1ccccn1 (stereo not given) | – | – | –
17 | > 100 | > 100 | > 100 | – | CCOC(=O)C1=C(Nc2ccc(C)cc2)CC(c2ccccc2)N(c2ccc(C)cc2)C1c1ccccn1 (stereo not given) | 90.7 | > 100 | > 100
18 | > 100 | > 100 | > 100 | – | OC1=CC(c2cccnc2)N(c2ccccc2)C(c2cccnc2)C1 (stereo not given) | – | – | –
